Reference: ChEMBL document CHEMBL4020842, “Discovery of N1-(4-((7-Cyclopentyl-6-(dimethylcarbamoyl)-7 H-pyrrolo[2,3- d]pyrimidin-2-yl)amino)phenyl)- N8-hydroxyoctanediamide as a Novel Inhibitor Targeting Cyclin-dependent Kinase 4/9 (CDK4/9) and Histone Deacetlyase1 (HDAC1) against Malignant Cancer” (J Med Chem, 2018)
Activity calls are given as the source filed them. No cut-off for these calls is given here.

Columns and labels:
[1] = biological target: Aurora kinase B/Inner centromere protein (Homo sapiens, UniProt Q96GD4); test: Inhibition of recombinant human full length C-terminal His6-tagged Aurora B//N-terminal GST-tagged INCENP (821-end residues) expressed in baculovirus infected sf21 cells using AKRRRLSSLRA substrate in presence of [gamma33P]ATP after 10 mins by scintillation counting method
Sequence of Aurora kinase B/Inner centromere protein (Q96GD4 whole entry): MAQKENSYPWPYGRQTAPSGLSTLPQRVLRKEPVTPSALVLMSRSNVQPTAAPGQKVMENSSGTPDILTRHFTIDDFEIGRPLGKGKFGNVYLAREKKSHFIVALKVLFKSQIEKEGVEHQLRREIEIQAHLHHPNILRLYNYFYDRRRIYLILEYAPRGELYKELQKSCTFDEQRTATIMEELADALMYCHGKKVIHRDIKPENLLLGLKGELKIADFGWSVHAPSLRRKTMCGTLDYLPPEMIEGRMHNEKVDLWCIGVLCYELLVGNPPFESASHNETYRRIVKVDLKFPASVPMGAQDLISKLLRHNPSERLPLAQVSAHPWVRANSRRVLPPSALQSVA
Sequence of Aurora kinase B/Inner centromere protein (Q9NQS7 whole entry, further chain): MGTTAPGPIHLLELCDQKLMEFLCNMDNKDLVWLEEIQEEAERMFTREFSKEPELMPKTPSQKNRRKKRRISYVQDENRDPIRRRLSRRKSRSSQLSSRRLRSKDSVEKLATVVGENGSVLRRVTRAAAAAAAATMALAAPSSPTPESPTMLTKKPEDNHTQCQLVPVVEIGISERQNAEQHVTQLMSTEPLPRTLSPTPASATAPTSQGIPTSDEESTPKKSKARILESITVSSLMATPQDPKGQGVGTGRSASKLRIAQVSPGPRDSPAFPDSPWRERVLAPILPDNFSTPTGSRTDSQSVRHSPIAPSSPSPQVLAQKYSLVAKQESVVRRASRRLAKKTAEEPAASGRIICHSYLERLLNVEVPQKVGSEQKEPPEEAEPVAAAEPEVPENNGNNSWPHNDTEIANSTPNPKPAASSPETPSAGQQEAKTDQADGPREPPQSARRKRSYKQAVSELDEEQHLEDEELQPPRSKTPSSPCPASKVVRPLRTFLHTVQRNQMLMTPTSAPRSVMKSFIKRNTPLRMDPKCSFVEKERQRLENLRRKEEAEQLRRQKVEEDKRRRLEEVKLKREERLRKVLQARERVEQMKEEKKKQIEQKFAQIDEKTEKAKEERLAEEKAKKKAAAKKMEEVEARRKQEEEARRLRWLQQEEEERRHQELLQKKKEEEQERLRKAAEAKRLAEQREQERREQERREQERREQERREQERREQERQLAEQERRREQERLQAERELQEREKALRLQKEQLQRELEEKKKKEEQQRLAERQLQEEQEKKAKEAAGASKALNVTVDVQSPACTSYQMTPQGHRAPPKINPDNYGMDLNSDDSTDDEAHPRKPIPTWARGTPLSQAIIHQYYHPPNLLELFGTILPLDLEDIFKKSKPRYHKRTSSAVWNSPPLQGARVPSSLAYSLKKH

A549 [2] = test: Induction of apoptosis in human A549 cells assessed as necrotic cells at 5 uM after 48 hrs by annexin V-FITC/propidium iodide staining based flow cytometry (reference value: […]%); assay type: functional
A549 [3] = test: Induction of apoptosis in human A549 cells assessed as live cells at 5 uM after 48 hrs by annexin V-FITC/propidium iodide staining based flow cytometry (reference value: 92.7%); assay type: functional
HepG2 [4] = test: Induction of apoptosis in human HepG2 cells assessed as live cells at 10 uM after 48 hrs by annexin V-FITC/propidium iodide staining based flow cytometry (reference value: 96.7%); assay type: functional
NCI-H460 [5] = test: Induction of apoptosis in human NCI-H460 cells assessed as early apoptotic cells at 5 uM after 48 hrs by annexin V-FITC/propidium iodide staining based flow cytometry (reference value: 0.11%); assay type: functional
T47D [6] = test: Induction of apoptosis in human T47D cells assessed as early apoptotic cells at 1 uM after 48 hrs by annexin V-FITC/propidium iodide staining based flow cytometry (reference value: 7.7%); assay type: functional
T47D [7] = test: Induction of apoptosis in human T47D cells assessed as live cells at 1 uM after 48 hrs by annexin V-FITC/propidium iodide staining based flow cytometry (reference value: 85.3%); assay type: functional
T47D [8] = test: Induction of apoptosis in human T47D cells assessed as necrotic cells at 10 uM after 48 hrs by annexin V-FITC/propidium iodide staining based flow cytometry (reference value: 0.8%); assay type: functional
T47D [9] = test: Cytotoxicity against human T47D cells assessed as reduction in cell viability after 72 hrs by CCK8 assay; assay type: functional, cell-based
MDA-MB-231 [10] = test: Cell cycle arrest in human MDA-MB-231 cells assessed as decrease in S-phase at 625 nM after 24 hrs by propidium iodide staining based flow cytometry; assay type: functional
How it was run: (§1)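 Cells were exposed for 24 h to a range of concentrations (625 nM, 2.5 and 10 µM), with DMSO vehicle as control. They were then stained with propidium iodide and analysed by flow cytometry to obtain the percentages of cells in G0/G1, S and G2 phases.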

MDA-MB-231 [11] = test: Cell cycle arrest in human MDA-MB-231 cells assessed as accumulation at G0/G1 phase at 625 nM after 24 hrs by propidium iodide staining based flow cytometry; assay type: functional; how it was run: as §1
HepG2 [12] = test: Cell cycle arrest in human HepG2 cells assessed as accumulation at G0/G1 phase at 625 nM after 24 hrs by propidium iodide staining based flow cytometry; assay type: functional; how it was run: as §1
[13] = biological target: Calcium/calmodulin-dependent protein kinase kinase 2 (Homo sapiens, UniProt Q96RR4); test: Inhibition of recombinant human full length C-terminal 6His-tagged CaMKK2 expressed in baculovirus infected sf21 cells
Sequence of Calcium/calmodulin-dependent protein kinase kinase 2 (Q96RR4 whole entry): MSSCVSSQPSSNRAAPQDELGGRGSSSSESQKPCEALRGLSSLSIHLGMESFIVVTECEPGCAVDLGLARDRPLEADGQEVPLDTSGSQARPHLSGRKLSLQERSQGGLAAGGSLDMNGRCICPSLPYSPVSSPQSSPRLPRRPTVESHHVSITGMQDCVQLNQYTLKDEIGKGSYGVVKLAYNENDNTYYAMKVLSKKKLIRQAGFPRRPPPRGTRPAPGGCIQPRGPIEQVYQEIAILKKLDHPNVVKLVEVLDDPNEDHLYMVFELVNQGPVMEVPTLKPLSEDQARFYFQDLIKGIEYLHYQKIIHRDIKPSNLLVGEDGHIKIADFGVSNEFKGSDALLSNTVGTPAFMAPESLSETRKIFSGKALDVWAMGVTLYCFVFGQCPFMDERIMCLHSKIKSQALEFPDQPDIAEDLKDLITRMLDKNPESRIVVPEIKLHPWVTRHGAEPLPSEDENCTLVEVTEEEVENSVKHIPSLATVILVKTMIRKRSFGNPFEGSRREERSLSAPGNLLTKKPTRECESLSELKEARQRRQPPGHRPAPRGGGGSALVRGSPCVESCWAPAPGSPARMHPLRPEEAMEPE

Aurora kinase A = Aurora kinase A (Homo sapiens, UniProt O14965); test: Inhibition of recombinant human full length C-terminal 6His-tagged Aurora-A expressed in baculovirus infected sf21 cells using kemptide substrate in presence of [gamma33P]ATP after 10 mins by scintillation counting method
Sequence of Aurora kinase A (O14965 whole entry): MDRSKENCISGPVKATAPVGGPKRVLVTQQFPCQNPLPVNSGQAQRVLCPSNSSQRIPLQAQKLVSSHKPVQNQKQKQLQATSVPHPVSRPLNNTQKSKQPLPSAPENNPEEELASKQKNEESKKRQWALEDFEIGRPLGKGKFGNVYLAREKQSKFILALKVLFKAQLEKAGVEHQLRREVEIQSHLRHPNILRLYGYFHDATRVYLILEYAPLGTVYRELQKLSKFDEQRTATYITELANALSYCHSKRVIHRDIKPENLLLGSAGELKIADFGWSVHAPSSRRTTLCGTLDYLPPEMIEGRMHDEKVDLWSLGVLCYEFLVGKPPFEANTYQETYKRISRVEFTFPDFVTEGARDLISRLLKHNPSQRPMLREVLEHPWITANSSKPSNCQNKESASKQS

Histone deacetylase 1 [14] = biological target: T1, Histone deacetylase 1 (Homo sapiens, UniProt Q13547); test: Inhibition of HDAC1 (unknown origin)
T1 sequence (Q13547 whole entry): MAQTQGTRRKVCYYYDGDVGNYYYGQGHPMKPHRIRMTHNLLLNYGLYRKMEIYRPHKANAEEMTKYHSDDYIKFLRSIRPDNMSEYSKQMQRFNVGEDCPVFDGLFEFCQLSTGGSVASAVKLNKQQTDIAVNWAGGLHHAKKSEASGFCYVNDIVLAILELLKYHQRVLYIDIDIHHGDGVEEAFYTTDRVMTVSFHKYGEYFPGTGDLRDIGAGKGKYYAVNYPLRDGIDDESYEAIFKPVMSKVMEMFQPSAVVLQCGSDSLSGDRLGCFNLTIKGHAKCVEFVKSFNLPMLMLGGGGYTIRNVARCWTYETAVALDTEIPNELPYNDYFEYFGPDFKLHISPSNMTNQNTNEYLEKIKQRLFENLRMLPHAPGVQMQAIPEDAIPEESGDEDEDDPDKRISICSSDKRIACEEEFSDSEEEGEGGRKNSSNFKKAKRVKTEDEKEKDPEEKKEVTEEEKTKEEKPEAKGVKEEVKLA

Histone deacetylase 1 [15] = biological target: T1, Histone deacetylase 1; test: Potency index, ratio of vorinostat IC50 to compound IC50 for HDAC1 (unknown origin)
Hep 3B2 [16] = test: Induction of apoptosis in human Hep3B cells assessed as early apoptotic cells at 10 uM after 48 hrs by annexin V-FITC/propidium iodide staining based flow cytometry (reference value: 1.91%); assay type: functional
Hep 3B2 [17] = test: Induction of apoptosis in human Hep3B cells assessed as live cells at 5 uM after 48 hrs by annexin V-FITC/propidium iodide staining based flow cytometry (reference value: 97.9%); assay type: functional
T47D [18] = test: Downregulation of CDK4 protein expression in human T47D cells after 48 hrs by Western blot method; assay type: functional, cell-based
How it was run: (§2)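 Treated cells were lysed and CDK4 and cyclin D1 protein levels were assessed by Western blot.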

HepG2 [19] = test: Downregulation of CDK4 protein expression in human HepG2 cells after 48 hrs by Western blot method; assay type: functional, cell-based
HepG2 [20] = test: Downregulation of Cyclin-D1 protein expression in human HepG2 cells after 48 hrs by Western blot method; assay type: functional, cell-based; how it was run: as §2
CDK4/CDK9 (Homo sapiens) [21] = biological target: T2, CDK4/CDK9 (Homo sapiens) (UniProt P11802+P50750); test: Inhibition of CDK4/CDK9 in human A549 cells assessed as reduction in Rb phosphorylation at Ser807/811 residues at 1 uM after 48 hrs by Western blot method; assay type: cell-based
T2 sequence (P11802 whole entry, looked up): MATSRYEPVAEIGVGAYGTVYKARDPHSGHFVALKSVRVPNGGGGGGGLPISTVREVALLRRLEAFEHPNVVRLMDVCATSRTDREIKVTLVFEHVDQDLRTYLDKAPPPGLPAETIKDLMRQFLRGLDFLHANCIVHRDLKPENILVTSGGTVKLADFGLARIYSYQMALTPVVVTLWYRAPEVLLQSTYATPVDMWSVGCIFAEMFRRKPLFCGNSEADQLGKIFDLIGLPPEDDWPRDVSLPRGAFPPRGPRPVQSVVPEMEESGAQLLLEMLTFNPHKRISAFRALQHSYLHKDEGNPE
T2 sequence (P50750 whole entry, looked up): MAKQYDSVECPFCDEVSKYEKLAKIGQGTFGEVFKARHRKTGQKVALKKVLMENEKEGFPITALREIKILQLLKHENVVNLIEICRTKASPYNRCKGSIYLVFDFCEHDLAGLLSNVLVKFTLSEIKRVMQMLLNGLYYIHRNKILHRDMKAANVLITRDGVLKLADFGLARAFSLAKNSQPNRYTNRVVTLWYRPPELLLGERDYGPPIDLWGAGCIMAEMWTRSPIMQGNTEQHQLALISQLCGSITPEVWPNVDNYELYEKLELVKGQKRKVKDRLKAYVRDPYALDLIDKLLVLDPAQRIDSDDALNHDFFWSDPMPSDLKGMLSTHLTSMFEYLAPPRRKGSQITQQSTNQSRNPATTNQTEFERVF

CDK4/CDK9 (Homo sapiens) [22] = biological target: T2, CDK4/CDK9 (Homo sapiens); test: Inhibition of CDK4/CDK9 in human Hep3B cells assessed as reduction in Rb phosphorylation at Ser807/811 residues at 1 uM after 48 hrs by Western blot method; assay type: cell-based
Histone deacetylase 1 [23] = biological target: T1, Histone deacetylase 1; test: Inhibition of HDAC1 in human MDA-MB-231 cells assessed as increase in acetylated-histone H3 level at 1 to 5 uM after 48 hrs by Western blot method; assay type: cell-based
MDA-MB-231 [24] = test: Induction of apoptosis in human MDA-MB-231 cells assessed as reduction in Bcl2 protein expression after 48 hrs by Western blot method; assay type: functional, cell-based
How it was run: (§3)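 Cells were treated with or without test agent, alongside a control, for 48h. They were then lysed and analysed by Western blot for Bcl-2 protein and cleaved caspase 3.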

NCI-H460 [25] = test: Induction of apoptosis in human NCI-H460 cells assessed as caspase-3 cleavage after 48 hrs by Western blot method; assay type: functional, cell-based; how it was run: as §3
Histone deacetylase 1 [26] = biological target: T1, Histone deacetylase 1; test: Inhibition of HDAC1 in human A549 cells assessed as increase in p53 phosphorylation at Ser15 residue at 1 to 5 uM after 48 hrs by Western blot method; assay type: cell-based
[27] = Apparent volume of distribution at steady state in Sprague-Dawley rat at 20 mg/kg, iv administered as single dose by HPLC analysis; assay type: ADME, organism-based; settings: in vivo, read-out: Vdss(app)
[28] = Tmax in Sprague-Dawley rat at 20 mg/kg, ip administered as single dose by HPLC analysis; assay type: ADME, organism-based; settings: in vivo
[29] = Bioavailability in Sprague-Dawley rat at 20 mg/kg, ip administered as single dose by HPLC analysis; assay type: ADME, organism-based; settings: in vivo
[30] = Half life in Sprague-Dawley rat at 20 mg/kg, ip administered as single dose by HPLC analysis; assay type: ADME, organism-based; settings: in vivo
[31] = MRT (0 to infinity) in Sprague-Dawley rat at 20 mg/kg, po administered as single dose by HPLC analysis; assay type: ADME, organism-based; settings: in vivo
[32] = Half life in Sprague-Dawley rat at 20 mg/kg, po administered as single dose by HPLC analysis; assay type: ADME, organism-based; settings: in vivo
4T1 = test: Antitumor activity against mouse Fluc-labeled 4T1 cells implanted in Balb/c mouse assessed as tumor growth inhibition at 130 mg/kg, ip administered daily for 18 days measured after 8 to 25 days by bioluminescence assay relative to control; assay type: functional; settings: 4T1, ip, read-out: TGI
Mus musculus = test: Downregulation of Bcl2 level in tumor of Balb/c mouse implanted with mouse Fluc-labeled 4T1 cells at 90 to 130 mg/kg, […] daily for 18 days by immunohistochemical analysis; assay type: functional, organism-based

IC50 [1]: 19 nM
IC50 [13]: 53 nM
IC50 (Aurora kinase A): 12 nM
IC50 (Histone deacetylase 1 [14]): 2.2 nM
Ratio IC50 (Histone deacetylase 1 [15]): > 10
inhibition (CDK4/CDK9 (Homo sapiens) [21]): Active
inhibition (CDK4/CDK9 (Homo sapiens) [22]): Active
inhibition (Histone deacetylase 1 [23]): Active
inhibition (Histone deacetylase 1 [26]): Active
Vd [27]: 49 L/kg
Tmax [28]: 0.262 h
bioavailability [29]: 34.7%
half-life [30]: 9.65 h
MRT inf [31]: 20.3 h
half-life [32]: 14.9 h
Compound: CN(C)C(=O)c1cc2cnc(Nc3ccc(NC(=O)CCCCCCC(=O)NO)cc3)nc2n1C1CCCC1
Activity (A549 [2]): 4.16%
Activity (A549 [3]): 80.5%
Activity (HepG2 [4]): 73.3%
Activity (NCI-H460 [5]): 1.82%
Activity (T47D [6]): 4.5%
Activity (T47D [7]): 88.3%
Activity (T47D [8]): 2.62%
IC50 (T47D [9]): 2590 nM
Activity (MDA-MB-231 [10]): Active
Activity (MDA-MB-231 [11]): Active
Activity (HepG2 [12]): Active
Activity (Hep 3B2 [16]): 8.15%
Activity (Hep 3B2 [17]): 81%
Activity (T47D [18]): Dose-dependent effect
Activity (HepG2 [19]): Dose-dependent effect
Activity (HepG2 [20]): Dose-dependent effect
Activity (MDA-MB-231 [24]): Active
Activity (NCI-H460 [25]): Active
inhibition in vivo at 130 mg/kg (4T1): 84.8%
Activity (Mus musculus): Active
